Data set [1] can be described thus: Permeability across apical side at pH 6.5 to basolateral side at pH 7.4 in human Caco2 cells assessed as compound recovery at 10 uM. Conditions: caco-2, pH 6.5, 10 µM. Type of data set: ADME, cell-based. For orientation: Caco-2 cells form a polarised layer with tight junctions and transporters.
Data set [2] in a line: Permeability across basolateral side at pH 6.5 to apical side at pH 7.4 in human Caco2 cells assessed as compound recovery at 10 uM. Type of data set: ADME, cell-based. Conditions: caco-2, pH 6.5, 10 µM.
In data set [3] the test system is MDA-MB-231. The experiment in a line: Cytotoxicity against human MDA-MB-231 cells expressing luc2 assessed as reduction in cell viability after 72 hrs by MTT assay. Type of data set: functional, cell-based. Conditions: MDA-MB-231, 72 h. The method, boiled down: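 MDA-MB-231 cells grown in DMEM, 10% FBS, penicillin-streptomycin; 5 × 10^3 cells/well, 24 h at 37 °C, 5% CO2, then compound in replicate for 72 h.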
On the technique in general: Tetrazolium assays rely on reduction of a dye to a coloured formazan, in cell work by metabolically active cells.

Data set [4] is described as follows: Cytotoxicity against mouse GL261 cells expressing luc2 assessed as reduction in cell viability after 72 hrs by MTT assay. Conditions: GL261, 72 h. In kind it is functional, cell-based. The gist of the method: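 GL261-luc2 cells grown in DMEM, 10% FBS, 50 μg/mL geneticin, penicillin-streptomycin; 5 × 10^3 cells/well, 24 h at 37 °C, 5% CO2, then compound in replicate for 72 h.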

Data set [5] has as its target T1, Monocarboxylate transporter 1 (Rattus norvegicus, UniProt P53987).
T1 sequence (P53987 whole entry): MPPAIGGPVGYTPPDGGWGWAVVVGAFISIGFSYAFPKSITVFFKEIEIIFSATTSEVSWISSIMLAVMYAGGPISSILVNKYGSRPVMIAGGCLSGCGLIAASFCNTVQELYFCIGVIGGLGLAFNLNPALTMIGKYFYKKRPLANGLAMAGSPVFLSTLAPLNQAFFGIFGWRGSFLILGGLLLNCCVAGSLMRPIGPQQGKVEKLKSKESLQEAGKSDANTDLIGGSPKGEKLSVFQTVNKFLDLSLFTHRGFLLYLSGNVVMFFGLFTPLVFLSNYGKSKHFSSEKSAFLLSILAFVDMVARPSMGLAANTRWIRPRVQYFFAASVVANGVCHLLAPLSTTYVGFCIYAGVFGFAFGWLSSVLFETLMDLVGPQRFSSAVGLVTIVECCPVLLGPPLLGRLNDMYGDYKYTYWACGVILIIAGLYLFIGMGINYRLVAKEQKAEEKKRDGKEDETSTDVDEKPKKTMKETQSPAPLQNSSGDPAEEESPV
Nature of the data set: Inhibition of MCT1 in rat brain endothelial 4 cells assessed as L-[14C]-Lactate Uptake after 15 mins by scintillation spectrometric analysis. In kind it is cell-based.

The subject of data set [6] is MDA-MB-231. The experiment in a line: Antitumor activity against MCT4 expressing human MDA-MB-231 cells coexpressing luciferase xenografted in SCID mouse assessed as tumor growth inhibition at 0.5 mg/kg, ip for 5 days per week measured on day 19. Type of data set: functional. Conditions: MDA-MB-231, ip, read-out: TGI. The gist of the method:
(§1)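 Female SCID mice, right flank injected with 10 × 10^6 MDA-MB-231 cells in 1:1 matrigel-PBS; randomized, n = 6; dosing started at mean tumor volume ~100 mm3; vehicle 10% DMSO in saline. Study ended day 19; tumors excised and weighed; % inhibition = [(C − T)/C] × 100 from mean tumor weights versus vehicle. Mann-Whitney test.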
(In general: In xenograft studies the graft and the host belong to different species.)

For data set [7], the system named is Mus musculus. The experiment in a line: Toxicity in CD-1 mouse assessed as mortality at 100 mg/kg, administered via oral gavage qd. In kind it is organism-based. Conditions: in vivo. The gist of the method:
(§2)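 Healthy CD-1 mice were dosed once daily, either 20 mg/kg ip or 100 mg/kg by oral gavage. Control mice received vehicle (10% DMSO in saline). Animals were monitored for mortality, body weight change and apparent side effects, compared with the vehicle group. The study was conducted by GenScript under an approved IACUC protocol.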

The test system of data set [8] is MDA-MB-231. Nature of the data set: Antitumor activity against MCT4 expressing human MDA-MB-231 cells coexpressing luciferase xenografted in SCID mouse assessed as tumor growth inhibition at 20 mg/kg, ip qd measured on day 19. In kind it is functional. Conditions: MDA-MB-231, ip, 456 h, read-out: TGI. The method, boiled down: as §1
Data set [9] deals with MDA-MB-231. The experiment in a line: Antitumor activity against MCT4 expressing human MDA-MB-231 cells coexpressing luciferase xenografted in SCID mouse assessed as tumor growth inhibition at 100 mg/kg, administered via oral gavage qd measured on day 19. Type of data set: functional. Conditions: MDA-MB-231, po, 456 h, read-out: TGI. The method, boiled down:
as §1

In data set [10] the test system is Mus musculus. Nature of the data set: Toxicity in CD-1 mouse assessed as visible toxic effects at 20 mg/kg, ip qd. In kind it is organism-based. Conditions: in vivo. The gist of the method: as §2
Data set [11] has as its system Mus musculus. Nature of the data set: Toxicity in CD-1 mouse assessed as change in body weight at 100 mg/kg, administered via oral gavage qd. Conditions: in vivo. In kind it is organism-based. The method, boiled down:
as §2

Data set [12] concerns Mus musculus. Nature of the data set: Toxicity in CD-1 mouse assessed as visible toxic effects at 100 mg/kg, administered via oral gavage qd. Type of data set: organism-based. Conditions: in vivo. The gist of the method:
as §2

Data set [13] deals with Mus musculus. The experiment in a line: Toxicity in CD-1 mouse assessed as mortality at 20 mg/kg, ip qd. In kind it is organism-based. Conditions: in vivo. The gist of the method:
as §2

The subject of data set [14] is Mus musculus. Nature of the data set: Toxicity in CD-1 mouse assessed as change in body weight at 20 mg/kg, ip qd. In kind it is organism-based. Conditions: in vivo. The gist of the method: as §2
Data set [15] can be described thus: Efflux ratio of permeability from basolateral to apical side over apical to basolateral side in human Caco2 cells. Type of data set: ADME, cell-based. Conditions: caco-2.
Data set [16] can be described thus: Antitumor activity against MCT1 expressing mouse GL261 cells coexpressing luc2 syngrafted in C57BL/6 mouse assessed as tumor growth inhibition at 20 mg/kg, ip qd. In kind it is functional. Conditions: C57BL/6, GL261, ip, read-out: TGI. The method, boiled down: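 GL261-luc2 cells (5 × 10^6) in 1:1 matrigel-PBS injected into right flank of C57BL/6 mice (male and female); randomized, n = 6; dosing began at tumor volume 200 mm3; vehicle 10% DMSO in saline. Caliper measurement every 2–3 days, V = ab²/2. At study end tumors excised and weighed; % inhibition = [(C − T)/C] × 100 on mean tumor weights. Mann-Whitney test.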

This is an account of results in ChEMBL document CHEMBL3813630, “Coumarin carboxylic acids as monocarboxylate transporter 1 inhibitors: In vitro and in vivo studies as potential anticancer agents” (Bioorg Med Chem Lett, 2016).

Structures are written as SMILES.

The IC50 is the concentration at which inhibition is half-maximal.

On to `CC(C)NCC(O)COc1cccc2ccccc12` (stereo not given) [PROPRANOLOL], for which the Drug recovery in data set [1] is 67%; in data set [2], 80%.
Take `CC(CCc1ccccc1)NCC(O)c1ccc(O)c(C(N)=O)c1` (stereo not given) [LABETALOL]: the results for the Drug recovery in data set [1] and in [2] were 66% and 72%, respectively.
For `C#CCN(CC#C)c1ccc2cc(C(=O)O)c(=O)oc2c1`, the results for the IC50 (in the data set with MDA-MB-231 [3]; in [4]; in data set [5]) were more than 250 µM, more than 250 µM and 0.21 µM, respectively.
With `C=CCN(CC=C)c1ccc2cc(C(=O)O)c(=O)oc2c1`, the IC50 is more than 250 µM with MDA-MB-231 [3], more than 250 µM in [4] and 0.17 µM in data set [5].
Consider `COc1cccc2c1C(=O)c1c(O)c3c(c(O)c1C2=O)C[C@@](O)(C(=O)CO)C[C@@H]3O[C@H]1C[C@H](N)[C@H](O)[C@H](C)O1` [DOXORUBICIN], for which, in the data set on MDA-MB-231 [6], the inhibition in vivo at 0.5 mg/kg is 50%.
`COc1cc2c(c(OC)c1OC)-c1ccc(OC)c(=O)cc1[C@@H](NC(C)=O)CC2` [COLCHICINE]: the Drug recovery in data set [1] worked out at 75%.
As for `CCCN(CCC)c1ccc2cc(C(=O)O)c(=O)oc2c1`, the figures for the IC50 (in the data set on MDA-MB-231 [3]; in [4]; in data set [5]) were more than 250 µM, more than 250 µM and 0.45 µM, respectively.
For the molecule `O=C(O)c1cc2ccc(N(Cc3ccccc3)Cc3ccccc3)cc2oc1=O`, the Activity entry with Mus musculus [7], in the data set with Mus musculus [10], in the data set with Mus musculus [11], with Mus musculus [12], in the data set on Mus musculus [13] and in the data set with Mus musculus [14] was “Non-toxic” throughout. Also, the figures for the inhibition in vivo at 20 mg/kg (in the data set on MDA-MB-231 [8]; in data set [16]) were 10% and 77%, respectively. Further, the Drug recovery in [1] was determined as 34%; in data set [2], 55%. Besides, the inhibition in vivo at 100 mg/kg with MDA-MB-231 [9] worked out at 13%. Also, the IC50 in the data set on MDA-MB-231 [3] was 240 µM; in data set [4], more than 250 µM; in data set [5], 0.09 µM. The Ratio in [15] was 0.2.
With `CNC(=C[N+](=O)[O-])NCCSCc1ccc(CN(C)C)o1` [RANITIDINE], the Drug recovery in data set [2] amounted to 85%.
`Cn1nnc2c(C(N)=O)ncn2c1=O` [TEMOZOLOMIDE]: the inhibition in vivo at 20 mg/kg in [16] came to 81%.
With `O=C(O)c1cc2ccc(N3CCCC3)cc2oc1=O`, the figures for the concentration for half-maximal inhibition (IC50) (with MDA-MB-231 [3]; in [4]; in data set [5]) were more than 250 µM, more than 250 µM and 0.38 µM, respectively.
